From PubChem BioAssay
A selection: hits, their analogues and other compounds. The true share with any hit is near 2%.
SR-BI uptake up – activators of SR-BI mediated HDL lipid uptake. AID 504775. activation, % at 12.5 µM. actives 0.096% (n = 320,000). CHO ldlA[mSR-BI] cells, DiI-HDL uptake fluorescence, 3 h; 100 = double the neutral-control signal;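 active means mean replicate activation of at least 60% and every replicate at or above 60%; inconclusive means mean or all-replicate condition met, but not both; inactive means mean below 60% and not all replicates reaching 60%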
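Material: SR-BI-overexpressing, LDLR-lacking CHO cells | Dosing: Single compound concentration, delivered by pin transfer | Probe or stimulus: Labelled HDL, 10 µg/mL | Signal: Bottom-read cell fluorescence after medium removal, ex 550/em 595 nm | Schedule: 3 h, 37 °C | Evaluation: HDL uptake via cellular fluorescence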
sPLA2-III inh – Blocks human group III sPLA2 activity; Q9NZ20; QFRET BODIPY PC-A2 liposome hydrolysis, fluorescence; inhibition, % at 12.2 µM; actives 0.56% (n = 370,000);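 active means inhibition above mean plus 3 SD of compounds lying within the high and low control bounds, cut at about 19% in these data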
NSD2 inh – blocks human histone methyltransferase NSD2 | NSD2 peptide methylation, AlphaScreen, 120 min | inhibition, % at 12.5 µM | actives 0.54% (n = 310,000); in the data active means inhibition above about 50%
Xi reactivation – reactivates the inactive X chromosome in mouse fibroblasts; activation, % at 7.58 µM; actives 0.055% (n = 360,000); AID 743238; XiGFP mouse fibroblasts, % GFP-positive cells imaging, 3 d; cells co-treated with 5-aza-dC sensitizer; scaled so ellipticine positive control = 100%;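 active means mean normalized replicate activation at least 10% and every replicate at or above 10%; inconclusive means only one of the two criteria met; inactive means mean below 10% and not all replicates reach 10%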
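System: 68-5-11 XiGFP fibroblast line | Buffer or medium: DMEM containing 5-aza-dC | Compound: Single point | Times: Compounds 3 days, fix/stain 15 min at room temperature | Benchmarks: Positive control ellipticine, 6 µM final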
SR-BI HDL uptake – inhibitors of mouse SR-BI mediated HDL lipid uptake | ldlA[mSR-BI] CHO cells, DiI-HDL uptake fluorescence, 3 h | inhibition, % at 12.5 µM | actives 0.96% (n = 320,000) | AID 488896;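 active means mean replicate inhibition of at least 70% and a set share of replicates each scoring 70 or more; inconclusive means meets just one of the two criteria; inactive means fails both criteria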
Target sequence (Q61009 whole entry, looked up): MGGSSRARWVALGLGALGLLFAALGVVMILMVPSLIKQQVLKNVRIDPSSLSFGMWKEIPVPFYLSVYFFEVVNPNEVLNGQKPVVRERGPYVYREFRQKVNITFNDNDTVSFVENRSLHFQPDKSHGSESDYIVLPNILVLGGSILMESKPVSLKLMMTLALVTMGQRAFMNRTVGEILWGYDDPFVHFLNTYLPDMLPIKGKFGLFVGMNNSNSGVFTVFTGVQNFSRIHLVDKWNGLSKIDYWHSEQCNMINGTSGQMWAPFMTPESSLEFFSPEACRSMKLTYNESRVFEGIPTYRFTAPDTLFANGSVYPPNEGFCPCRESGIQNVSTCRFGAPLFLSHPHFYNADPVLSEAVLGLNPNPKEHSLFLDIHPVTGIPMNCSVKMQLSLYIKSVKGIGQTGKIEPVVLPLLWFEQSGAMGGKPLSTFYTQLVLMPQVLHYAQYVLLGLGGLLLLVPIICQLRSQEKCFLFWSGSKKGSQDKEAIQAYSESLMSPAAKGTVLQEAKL
ARNT-TACC3 inh – disrupts binding between human ARNT and TACC3 | inhibition, % at 9.99 µM | actives 0.66% (n = 390,000) | AID 623870 | AlphaScreen His-ARNT PAS-B/GST-TACC3 binding, luminescence; TACC3 fragment carries E629A point mutation;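 active means mean inhibition of replicates at least 50% and at least half of replicates each reaching 50%; inconclusive means half or more replicates reach 50% but mean below 50%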
hGIII sPLA2 conf – human GIII-sPLA2 inhibition, confirmation. shares compounds with sPLA2-III inh. recombinant hGIII-sPLA2, BODIPY PC-A2 QFRET fluorescence. inhibition, % at 12.2 µM. actives 34% (n = 2,000);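 active means mean inhibition across triplicates above the hit cutoff set in the earlier primary screen, cut at about 19% in these data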
535nm interf – optically interferes with 535nm fluorescence in sPLA2 counter-screen | shares compounds with sPLA2-III inh | BODIPY FL product fluorescence interference, QFRET | inhibition, % at 12.2 µM | actives 8.5% (n = 2,000) | AID 743282;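 active means average inhibition above the solvent-only control mean plus 3 SD, cut at about 6% in these data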
535nm interf DR – counter-screen for HGIII-sPLA2 inhibitors: 535nm fluorescence interference, dose response | shares compounds with sPLA2-III inh | BODIPY FL product fluorescence interference, cell-free | IC50, µM | 240 tested, under 10 active;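 active means IC50 at or below 10 µM; inactive means IC50 above 10 µM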
Alpha artifact – counter-screen for NSD2 inhibitors: AlphaScreen artifacts; shares compounds with NSD2 inh; AlphaScreen artifact counterscreen, preloaded methylated H4 peptide; AC35, µM (series often up to 10 µM); actives 9.4% (n = 1,500); AID 1053174; call rule not given here
Of the large screens only hits and unclear results are named; the others gave an inactive call (follow-up assays come after a bar, where shown).

C[C@H](CO)N1C[C@H](C)[C@@H](CN(C)Cc2ccccc2)OCCCC[C@H](C)Oc2ccc(N(C)C)cc2C1=O	none (no result: SR-BI uptake up, NSD2 inh, SR-BI HDL uptake)
Cc1ccc(S(=O)(=O)NC2=C(N3CCN(Cc4ccccc4)CC3)C(=O)c3ccccc3C2=O)cc1	none (no result: ARNT-TACC3 inh)
O=C(COC(=O)CC12CC3CC(CC(C3)C1)C2)Nc1ncc(Cl)cc1Cl	none (no result: Xi reactivation)
Cc1cc(C)c(OCC(=O)Nc2ccc3c(c2)OCO3)cc1C	none (no result: Xi reactivation, ARNT-TACC3 inh)
Cc1c(C)c2c(C)nn(-c3ccccc3)c2[nH]c1=O	none (no result: Xi reactivation)
CC=Cc1ccc2n(c1=O)C[C@@H]1[C@@H](CO)[C@H](C(=O)NCCC)N(Cc3cocn3)[C@H]21 (mixture of isomers)	none (no result: SR-BI uptake up, sPLA2-III inh, NSD2 inh, SR-BI HDL uptake)
O=C1CN(C(=O)COC(=O)c2ccc([N+](=O)[O-])s2)c2ccccc2N1	NSD2 inh 60 (no result: sPLA2-III inh, Xi reactivation) | Alpha artifact inactive
CC(=O)C(C(C)=O)C1(O)C(=O)c2ccccc2C1=O	sPLA2-III inh 22.2, NSD2 inh 103.6 (no result: ARNT-TACC3 inh) | hGIII sPLA2 conf inactive | 535nm interf inactive | Alpha artifact inactive
O=C(Nc1nnc(SCc2cccc3ccccc23)s1)C1COc2ccccc2O1 (configuration not stated)	NSD2 inh 63 | Alpha artifact inactive
COc1ccccc1NC(=O)c1ccc(-n2cccn2)nc1	NSD2 inh 118 (no result: Xi reactivation) | Alpha artifact inactive
CN(C)c1ccc(C=C2C(=O)OC(C)(C)OC2=O)cc1	none
CCCN(CCC)CCCNC(=O)c1ccc(CS(=O)(=O)c2c(Cl)cccc2Cl)o1	SR-BI uptake up inconclusive, NSD2 inh 63 | Alpha artifact inactive
O=C(OCc1ccc(Cl)c(Cl)c1)c1cccnc1Cl	NSD2 inh 107 | Alpha artifact inactive
O=C(c1ccco1)N(c1ccccn1)c1ccccn1	none (no result: Xi reactivation)
COCCNC(=O)C[C@H]1CC[C@@H](NC(=O)NC2CCCCC2)[C@@H](CO)O1	none (no result: SR-BI uptake up, sPLA2-III inh, NSD2 inh, SR-BI HDL uptake)
CC(=O)c1cn(-c2ccc([N+](=O)[O-])cc2)c(=O)n(C)c1=O	none
CC(/C=N/n1c(-c2cccnc2)n[nH]c1=S)=C\c1ccco1	none
CC(=O)N1CCN(Cc2nc3cc(NC(=O)Cn4nc(C)c5ccccc5c4=O)ccc3n2C)CC1	NSD2 inh 60 (no result: Xi reactivation) | Alpha artifact inactive
CCNC(=O)/C(C#N)=C/c1c(N2CC(C)OC(C)C2)nc2ccccn2c1=O (configuration not stated)	none (no result: ARNT-TACC3 inh)
Cc1ccc(C(=O)NC(=S)c2c(C)cc3ccccn23)cc1	NSD2 inh 92 (no result: SR-BI uptake up, SR-BI HDL uptake, ARNT-TACC3 inh) | Alpha artifact 6.4µM
CCOc1ccc(NC2OC(C)C(O)C(O)C2O)c([N+](=O)[O-])c1 (configuration not stated)	none
CCCCn1c(NC(=O)c2ccc(Br)o2)c(S(=O)(=O)c2ccccc2)c2nc3ccccc3nc21	NSD2 inh 104 (no result: Xi reactivation) | Alpha artifact inactive
CCC(=O)N1C[C@@H](C)[C@H](OC)CN(C)C(=O)c2cc(NC(=O)C3CC3)ccc2OC[C@H]1C	none (no result: SR-BI uptake up, sPLA2-III inh, NSD2 inh, SR-BI HDL uptake)
CN(CC(=O)Nc1ccc(F)cc1)C(=O)CN1C(=O)NC2(CCCc3ccccc32)C1=O (configuration not stated)	none
Cc1cccc(-c2nnc(SCC(=O)c3ccc(O)cc3O)n2C)c1	NSD2 inh 96 (no result: SR-BI uptake up, SR-BI HDL uptake) | Alpha artifact inactive
N#C/C(C(N)=O)=c1/ccc2c(c1)N1C3=C(CCCC3)CC3CCCCC31N=2 (configuration not stated)	sPLA2-III inh 26.4, NSD2 inh 50.3, SR-BI HDL uptake inconclusive, ARNT-TACC3 inh 65.4 (no result: Xi reactivation) | hGIII sPLA2 conf 44.8 | 535nm interf inactive | 535nm interf DR inactive | Alpha artifact 5.45µM
N#Cc1c(NC(=O)Cn2c(=O)oc3ccccc32)oc(-c2ccccc2)c1-c1ccccc1	none (no result: Xi reactivation)
